Measurements published in ChEMBL document CHEMBL1687778, “Genetic determinants involved in the susceptibility of Pseudomonas aeruginosa to beta-lactam antibiotics” (2010).
Converted amounts (≈) assume the structure as drawn.

What was measured:
Assay type in all cases: functional
Pseudomonas aeruginosa [1] = assay: Antimicrobial activity against Pseudomonas aeruginosa PA14 PA3667 harboring mutation in putative cysteine sulfinate desulfinase by Etest method
How it was run: (§1)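 Etest MIC. Overnight LB cultures at 37°C were diluted in sterile 0.85% NaCl to about 1 × 10^7 CFU/ml. 100 µl was spread on Mueller-Hinton agar, one strip was placed per plate, and plates were incubated at 37°C for 18 h. Equal cell numbers were seeded per plate, and results were verified in triplicate. PA14 wild type was included in each set as a susceptibility control.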

Pseudomonas aeruginosa [2] = assay: Antimicrobial activity against Pseudomonas aeruginosa PA14 PA5000 harboring wapR mutant gene by Etest method; how it was run: as §1
Pseudomonas aeruginosa [3] = assay: Antimicrobial activity against Pseudomonas aeruginosa PA14 PA5288 harboring glnK mutant gene by Etest method; how it was run: as §1
Pseudomonas aeruginosa [4] = assay: Antimicrobial activity against Pseudomonas aeruginosa PA14 PA0766 harboring mucD mutant gene by Etest method
How it was run: (§2)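 Overnight LB cultures (37°C) diluted in sterile 0.85% NaCl to about 1 × 10^7 CFU/ml. 100 µl spread on Mueller-Hinton agar, one Etest strip per plate, 18 h at 37°C. Ceftazidime, imipenem and meropenem tested. Wild-type PA14 plate included in each set. Each mutant verified in triplicate.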

Pseudomonas aeruginosa [5] = assay: Antimicrobial activity against Pseudomonas aeruginosa PA14 PA4745 harboring nusA mutant gene by Etest method; how it was run: as §1
Pseudomonas aeruginosa [6] = assay: Antimicrobial activity against Pseudomonas aeruginosa PA14 PA14_15600 harboring mutation in conserved hypothetical protein by Etest method; how it was run: as §2
Pseudomonas aeruginosa [7] = assay: Antimicrobial activity against Pseudomonas aeruginosa PA14 PA5130 harboring mutation in putative rhodanese-like domain protein by Etest method; how it was run: as §1
Pseudomonas aeruginosa [8] = assay: Antimicrobial activity against Pseudomonas aeruginosa PA14 PA3620 harboring mutS mutant gene by Etest method; how it was run: as §1
Pseudomonas aeruginosa [9] = assay: Antimicrobial activity against Pseudomonas aeruginosa PA14 PA2615 harboring ftsK mutant gene by Etest method; how it was run: as §2
Pseudomonas aeruginosa [10] = assay: Antimicrobial activity against Pseudomonas aeruginosa PA14 PA3050 harboring pyrD mutant gene by Etest method; how it was run: as §2
Pseudomonas aeruginosa [11] = assay: Antimicrobial activity against Pseudomonas aeruginosa PA14 PA1553 harboring mutation in putative cytochrome c oxidase, cbb3 type, subunit II by Etest method; how it was run: as §2
Pseudomonas aeruginosa [12] = assay: Antimicrobial activity against Pseudomonas aeruginosa PA14 PA0958 harboring oprD mutant gene by Etest method; how it was run: as §2
Pseudomonas aeruginosa [13] = assay: Antimicrobial activity against Pseudomonas aeruginosa PA14 PA0011 harboring mutation in putative 2-OH-lauroyltransferase by Etest method; how it was run: as §2
Pseudomonas aeruginosa [14] = assay: Antimicrobial activity against Pseudomonas aeruginosa PA14 PA5366 harboring pstB mutant gene by Etest method; how it was run: as §1
Pseudomonas aeruginosa [15] = assay: Antimicrobial activity against Pseudomonas aeruginosa PA14 PA14_07490/07510 harboring mutation in intergenic region by Etest method; how it was run: as §2
Pseudomonas aeruginosa [16] = assay: Antimicrobial activity against Pseudomonas aeruginosa PA14 PA0479 harboring mutation in putative transcriptional regulator, LysR family by Etest method; how it was run: as §2
Pseudomonas aeruginosa [17] = assay: Antimicrobial activity against Pseudomonas aeruginosa PA14 PA2970 harboring rpmF mutant gene by Etest method; how it was run: as §2
Pseudomonas aeruginosa [18] = assay: Antimicrobial activity against Pseudomonas aeruginosa PA14 PA14_23420 harboring mutation in putative zinc-binding dehydrogenase by Etest method; how it was run: as §2
Pseudomonas aeruginosa [19] = assay: Antimicrobial activity against Pseudomonas aeruginosa PA14 PA4269 harboring rpoC mutant gene by Etest method; how it was run: as §1
Pseudomonas aeruginosa [20] = assay: Antimicrobial activity against Pseudomonas aeruginosa PA14 PA5002 harboring mutation in hypothetical protein by Etest method; how it was run: as §1
Pseudomonas aeruginosa [21] = assay: Antimicrobial activity against Pseudomonas aeruginosa PA14 PA5174 harboring mutation in putative beta-ketoacyl synthase by Etest method; how it was run: as §1
Pseudomonas aeruginosa [22] = assay: Antimicrobial activity against Pseudomonas aeruginosa PA14 PA4748 harboring tpiA mutant gene by Etest method; how it was run: as §1
Pseudomonas aeruginosa [23] = assay: Antimicrobial activity against Pseudomonas aeruginosa PA14 PA14_23430 harboring mutation in putative heparinase by Etest method; how it was run: as §2
Pseudomonas aeruginosa [24] = assay: Antimicrobial activity against Pseudomonas aeruginosa PA14 PA3141 harboring wbpM mutant gene by Etest method; how it was run: as §2
Pseudomonas aeruginosa [25] = assay: Antimicrobial activity against Pseudomonas aeruginosa PA14 PA0770 harboring rnc mutant gene by Etest method; how it was run: as §2
Pseudomonas aeruginosa [26] = assay: Antimicrobial activity against Pseudomonas aeruginosa PA14 PA1011 harboring mutation in putative lipoprotein by Etest method; how it was run: as §2
Pseudomonas aeruginosa [27] = assay: Antimicrobial activity against Pseudomonas aeruginosa PA14 PA4069 harboring mutation in putative dTDP-4-rhamnose reductase-related protein by Etest method; how it was run: as §1
Pseudomonas aeruginosa [28] = assay: Antimicrobial activity against Pseudomonas aeruginosa PA14 PA4007 harboring proA mutant gene by Etest method; how it was run: as §1
Pseudomonas aeruginosa [29] = assay: Antimicrobial activity against Pseudomonas aeruginosa PA14 PA3818 harboring suhB mutant gene by Etest method; how it was run: as §1
Pseudomonas aeruginosa [30] = assay: Antimicrobial activity against Pseudomonas aeruginosa PA14 PA0401 harboring mutation in Noncatalytic dihydroorotase-like protein by Etest method; how it was run: as §2
Pseudomonas aeruginosa [31] = assay: Antimicrobial activity against Pseudomonas aeruginosa PA14 PA14_59780 harboring rcsC mutant gene by Etest method; how it was run: as §2
Pseudomonas aeruginosa [32] = assay: Antimicrobial activity against Pseudomonas aeruginosa PA14 PA3800 harboring mutation in conserved hypothetical protein by Etest method; how it was run: as §1
Pseudomonas aeruginosa [33] = assay: Antimicrobial activity against Pseudomonas aeruginosa PA14 PA3589 harboring mutation in acetyl-coenzyme A (CoA) acetyltransferase (thiolase) by Etest method; how it was run: as §1
Pseudomonas aeruginosa [34] = assay: Antimicrobial activity against Pseudomonas aeruginosa PA14 PA4393 harboring mutation in putative permease by Etest method; how it was run: as §1
Pseudomonas aeruginosa [35] = assay: Antimicrobial activity against Pseudomonas aeruginosa PA14 PA14_06490 harboring mutation in hypothetical protein by Etest method; how it was run: as §2
Pseudomonas aeruginosa [36] = assay: Antimicrobial activity against Pseudomonas aeruginosa PA14 PA2963 harboring mutation in putative aminodeoxychorismate lyase by Etest method; how it was run: as §2
Pseudomonas aeruginosa [37] = assay: Antimicrobial activity against Pseudomonas aeruginosa PA14 PA3978 harboring mutation in hypothetical protein by Etest method; how it was run: as §1
Pseudomonas aeruginosa [38] = assay: Antimicrobial activity against Pseudomonas aeruginosa PA14 PA2128 harboring cupA1 mutant gene by Etest method; how it was run: as §2
Pseudomonas aeruginosa [39] = assay: Antimicrobial activity against Pseudomonas aeruginosa PA14 PA2621 harboring clpS mutant gene by Etest method; how it was run: as §2
Pseudomonas aeruginosa [40] = assay: Antimicrobial activity against Pseudomonas aeruginosa PA14 PA0667 harboring mutation in putative metallopeptidase by Etest method; how it was run: as §2
Pseudomonas aeruginosa [41] = assay: Antimicrobial activity against Pseudomonas aeruginosa PA14 PA0807 harboring ampDh3 mutant gene by Etest method; how it was run: as §2
Pseudomonas aeruginosa [42] = assay: Antimicrobial activity against Pseudomonas aeruginosa PA14 PA0427 harboring oprM mutant gene by Etest method; how it was run: as §2
Pseudomonas aeruginosa [43] = assay: Antimicrobial activity against Pseudomonas aeruginosa PA14 PA4946 harboring mutL mutant gene by Etest method; how it was run: as §1
Pseudomonas aeruginosa [44] = assay: Antimicrobial activity against Pseudomonas aeruginosa PA14 PA0402 harboring pyrB mutant gene by Etest method; how it was run: as §2
Pseudomonas aeruginosa [45] = assay: Antimicrobial activity against Pseudomonas aeruginosa PA14 PA2797 harboring mutation in putative anti-anti-sigma factor by Etest method; how it was run: as §2
Pseudomonas aeruginosa [46] = assay: Antimicrobial activity against Pseudomonas aeruginosa PA14 PA4527 harboring pilC mutant gene by Etest method; how it was run: as §1
Pseudomonas aeruginosa [47] = assay: Antimicrobial activity against Pseudomonas aeruginosa PA14 PA5038 harboring aroB mutant gene by Etest method; how it was run: as §1
Pseudomonas aeruginosa [48] = assay: Antimicrobial activity against Pseudomonas aeruginosa PA14 PA0420 harboring bioA mutant gene by Etest method; how it was run: as §2

CC(C)(O/N=C(\C(=O)N[C@@H]1C(=O)N2C(C(=O)[O-])=C(C[n+]3ccccc3)CS[C@H]12)c1csc(N)n1)C(=O)O [CEFTAZIDIME]
MIC (Pseudomonas aeruginosa [1]): 3 µg/mL (≈ 5.49 µM) | MIC (Pseudomonas aeruginosa [2]): 4 µg/mL (≈ 7.32 µM) | MIC (Pseudomonas aeruginosa [3]): 0.5 µg/mL (≈ 0.915 µM) | MIC (Pseudomonas aeruginosa [4]): 0.38 µg/mL (≈ 0.695 µM) | MIC (Pseudomonas aeruginosa [5]): 0.75 µg/mL (≈ 1.37 µM) | MIC (Pseudomonas aeruginosa [6]): 1.5 µg/mL (≈ 2.74 µM) | MIC (Pseudomonas aeruginosa [7]): 0.75 µg/mL (≈ 1.37 µM) | MIC (Pseudomonas aeruginosa [8]): 2 µg/mL (≈ 3.66 µM) | MIC (Pseudomonas aeruginosa [9]): 0.25 µg/mL (≈ 0.457 µM) | MIC (Pseudomonas aeruginosa [10]): 0.5 µg/mL (≈ 0.915 µM) | MIC (Pseudomonas aeruginosa [11]): 0.75 µg/mL (≈ 1.37 µM) | MIC (Pseudomonas aeruginosa [12]): 0.75 µg/mL (≈ 1.37 µM) | MIC (Pseudomonas aeruginosa [13]): 0.38 µg/mL (≈ 0.695 µM) | MIC (Pseudomonas aeruginosa [14]): 0.75 µg/mL (≈ 1.37 µM) | MIC (Pseudomonas aeruginosa [15]): 0.5 µg/mL (≈ 0.915 µM) | MIC (Pseudomonas aeruginosa [16]): 2 µg/mL (≈ 3.66 µM) | MIC (Pseudomonas aeruginosa [17]): 0.5 µg/mL (≈ 0.915 µM) | MIC (Pseudomonas aeruginosa [18]): 2 µg/mL (≈ 3.66 µM) | MIC (Pseudomonas aeruginosa [19]): 0.5 µg/mL (≈ 0.915 µM) | MIC (Pseudomonas aeruginosa [20]): 1.5 µg/mL (≈ 2.74 µM) | MIC (Pseudomonas aeruginosa [21]): 1 µg/mL (≈ 1.83 µM) | MIC (Pseudomonas aeruginosa [22]): 1.5 µg/mL (≈ 2.74 µM) | MIC (Pseudomonas aeruginosa [23]): 2 µg/mL (≈ 3.66 µM) | MIC (Pseudomonas aeruginosa [24]): 2 µg/mL (≈ 3.66 µM) | MIC (Pseudomonas aeruginosa [25]): 0.5 µg/mL (≈ 0.915 µM) | MIC (Pseudomonas aeruginosa [26]): 0.5 µg/mL (≈ 0.915 µM) | MIC (Pseudomonas aeruginosa [27]): 0.75 µg/mL (≈ 1.37 µM) | MIC (Pseudomonas aeruginosa [28]): 0.75 µg/mL (≈ 1.37 µM) | MIC (Pseudomonas aeruginosa [29]): 0.5 µg/mL (≈ 0.915 µM) | MIC (Pseudomonas aeruginosa [30]): 0.38 µg/mL (≈ 0.695 µM) | MIC (Pseudomonas aeruginosa [31]): 0.38 µg/mL (≈ 0.695 µM) | MIC (Pseudomonas aeruginosa [32]): 0.25 µg/mL (≈ 0.457 µM) | MIC (Pseudomonas aeruginosa [33]): 2 µg/mL (≈ 3.66 µM) | MIC (Pseudomonas aeruginosa [34]): 0.75 µg/mL (≈ 1.37 µM) | MIC (Pseudomonas aeruginosa [35]): 2 µg/mL (≈ 3.66 µM) | MIC (Pseudomonas aeruginosa [36]): 0.75 µg/mL (≈ 1.37 µM) | MIC (Pseudomonas aeruginosa [37]): 0.75 µg/mL (≈ 1.37 µM) | MIC (Pseudomonas aeruginosa [38]): 0.5 µg/mL (≈ 0.915 µM) | MIC (Pseudomonas aeruginosa [39]): 4 µg/mL (≈ 7.32 µM) | MIC (Pseudomonas aeruginosa [40]): 2 µg/mL (≈ 3.66 µM) | MIC (Pseudomonas aeruginosa [41]): 0.75 µg/mL (≈ 1.37 µM) | MIC (Pseudomonas aeruginosa [42]): 0.38 µg/mL (≈ 0.695 µM) | MIC (Pseudomonas aeruginosa [43]): 1.5 µg/mL (≈ 2.74 µM) | MIC (Pseudomonas aeruginosa [44]): 0.38 µg/mL (≈ 0.695 µM) | MIC (Pseudomonas aeruginosa [45]): 3 µg/mL (≈ 5.49 µM) | MIC (Pseudomonas aeruginosa [46]): 2 µg/mL (≈ 3.66 µM) | MIC (Pseudomonas aeruginosa [47]): 3 µg/mL (≈ 5.49 µM) | MIC (Pseudomonas aeruginosa [48]): 0.5 µg/mL (≈ 0.915 µM)
